From ChEMBL document CHEMBL1155843, “Selective alkylation of beta(II)-tubulin and thioredoxin-1 by structurally related subsets of aryl chloroethylureas leading to either anti-microtubules or redox modulating agents” (2008)
Calls of active or inactive are those of the source. The rule behind the calls is not given here.

Assays:
MCF7 [1] = assay: Cell cycle arrest in human MCF7 cells assessed as accumulation at G2/M phase at 2 times GI50 after 24 hrs by flow cytometry; format: functional
How it was run: (§1)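 Cells were trypsinized, PBS-washed, fixed in ice-cold ethanol, and stained with propidium iodide plus RNase for 30 min at room temperature. G0/G1, S and G2/M fractions were measured by flow cytometry.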

MCF7 [2] = assay: Cell cycle arrest in human MCF7 cells assessed as accumulation at S phase at 2 times GI50 after 24 hrs by flow cytometry; format: functional; how it was run: as §1
M21 [3] = assay: Induction of beta2-tubulin alkylation in human M21 cells at 2 times GI50 by Western blot analysis; format: cell-based
How it was run: (§2)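 Floating and adherent cells were pooled and lysed in boiled Laemmli buffer; protein was measured by Lowry. 20 µg per lane ran on 10% SDS-PAGE and was blotted with anti-βII-tubulin (1:500), HRP anti-mouse (1:2500) and ECL. Alkylation was scored as a faster-migrating βII-tubulin band.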

M21 [4] = assay: Stimulation of nuclear translocation of thioredoxin-1 from cytosol in human M21 cells at 25 µM after 16 hrs by immunocytofluorescence
MCF7 [5] = assay: Cell cycle arrest in human MCF7 cells assessed as accumulation at G0/G1 phase at 2 times GI50 after 24 hrs by flow cytometry; format: functional; how it was run: as §1
M21 [6] = assay: Inhibition of nuclear translocation of thioredoxin-1 from cytosol in human M21 cells at 2 times GI50 after 16 hrs by immunocytofluorescence; format: functional, cell-based
How it was run: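 Cells were fixed in 3.7% formaldehyde (20 min), permeabilized with 0.1% saponin and blocked with 3% BSA. Staining used anti-Trx-1 monoclonal (1:200, 2 h, 37 °C) and Alexa-488 anti-mouse IgG (1:1000, 1 h). Trx-1 cytosol/nucleus localization was read by confocal immunofluorescence.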

MCF7 [7] = assay: Antiproliferative activity against human MCF7 cells after 48 hrs by sulforhodamine B method; format: functional; details: MCF7, 48 h
How it was run: (§3)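 Seeding per well: 5 × 10³ HT-29 cells, or 3.5 × 10³ M21 or MCF-7 cells. Drugs were dissolved fresh in DMSO and serially diluted in medium (final range 100 to 0.3), with DMSO held at 0.12%. Cells were exposed for 48 h, fixed with cold TCA (10% final, 1 h, 4 °C) and stained with 0.1% SRB for 15 min. Dye was solubilized in 10 mM Tris and read at A585. Day-0 OD was subtracted, inhibition was calculated against DMSO cells, and n ≥ 3.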

M21 [8] = assay: Induction of beta2-tubulin alkylation in human M21 cells at 2 times GI50 after 48 hrs by Western blot analysis; format: cell-based; how it was run: as §2
HT-29 = assay: Antiproliferative activity against human HT29 cells after 48 hrs by sulforhodamine B method; format: functional; details: HT-29, 48 h; how it was run: as §3
M21 [9] = assay: Induction of beta2-tubulin alkylation in human M21 cells at 2 times GI50 after 24 hrs by Western blot analysis; format: cell-based; how it was run: as §2
M21 [10] = assay: Antiproliferative activity against human M21 cells after 48 hrs by sulforhodamine B method; format: functional; details: M21, 48 h; how it was run: as §3

| GI50 (MCF7 [7]) | GI50 (HT-29) | SMILES | Activity (MCF7 [1]) | Activity (MCF7 [2]) | Activity (M21 [3]) | Activity (M21 [4]) | Activity (MCF7 [5]) | Activity (M21 [6]) | Activity (M21 [8]) | Activity (M21 [9]) | GI50 (M21 [10]) |
| --- | --- | --- | --- | --- | --- | --- | --- | --- | --- | --- | --- |
|  |  | CCC(C)SSc1ncc[nH]1 (centres undefined) [PX-12] | 58% | 13% | inactive | Active | 29% |  |  |  |  |
| 4200 nM | 1300 nM | CC1(C)CCC(C)(C)c2cc(NC(=O)NCCCl)ccc21 | 74% | 20% |  |  | 6% | inactive | Active | Active | 2600 nM |
